From ChEMBL document CHEMBL1759927, “Design, synthesis and X-ray crystallographic study of NAmPRTase inhibitors as anti-cancer agents” (Eur J Med Chem, 2011) come the findings set out here.

Test [1] has as its system MCF7. Put plainly: Antitumor activity against human MCF7 cells after 6 days by SRB assay. The test is classed as functional. Details: concentration or dose not given beside the values. In a few lines: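 MCF7 breast cancer cells were grown in RPMI 1640 with 10% FBS and antibiotic-antimycotic at 37 °C under 5% CO2. They were seeded at 50,000 cells/mL and exposed to inhibitor for six days. Cells were fixed with ice-cold TCA for 1 h, stained with SRB for 30 min at RT, washed with 1% acetic acid and solubilized in 10 mM Tris. A515 was read. […].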

The subject of test [2] is HT-1080. The test can be described thus: Cytotoxicity against human HT1080 cells after 6 days by SRB assay. Format: functional, cell-based. As to conditions: HT-1080, 144 h. In outline: (§1)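 Cells were plated at 50,000 cells/mL in a humidified 5% CO2 atmosphere at 37 °C and incubated with inhibitors for six days. They were then fixed 1 h in cold TCA, stained 30 min at RT with SRB, washed with 1% acetic acid and solubilized in 10 mM Tris before reading at 515 nm. Means of four duplicate samples were expressed relative to solvent control, with IC50 from nonlinear regression.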

The test system of test [3] is SNU-638. The test can be described thus: Cytotoxicity against human SNU638 cells after 6 days by SRB assay. The test is classed as functional, cell-based. As to conditions: SNU-638, 144 h. In outline:
as §1

Test [4] deals with HCT-116. The test can be described thus: Cytotoxicity against human HCT116 cells after 6 days by SRB assay. As to conditions: HCT-116, 144 h. Format: functional, cell-based. In outline: as §1
On the technique in general: The SRB assay estimates cell density from bound dye.

In test [5] the test system is K562. Put plainly: Cytotoxicity against human K562 cells after 6 days by SRB assay. The conditions noted are these: K562, 144 h. Format: functional, cell-based. In a few lines:
as §1

Test [6] addresses Nicotinamide phosphoribosyltransferase (Homo sapiens, UniProt P43490). Put plainly: Inhibition of human NAmPRTase by HPLC analysis.
Test [7] concerns MCF7. The test can be described thus: Antitumor activity against human MCF7 cells at 10 uM after 6 days by SRB assay. Format: functional, cell-based. The conditions noted are these: MCF7, 144 h. In outline:
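MCF7 cells were cultured in RPMI 1640 with 10% FBS at 37 °C and 5% CO2, plated at 50,000 cells/mL, and given a fixed 10 µM compound for six days. Viability was read by SRB staining after TCA fixation, Tris solubilization and absorbance at 515 nm. […], as means of three experiments with standard deviations.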

The subject of test [8] is A549. Put plainly: Cytotoxicity against human A549 cells after 6 days by SRB assay. Format: functional, cell-based. As to conditions: A549, 144 h. In outline:
as §1

Chain of Nicotinamide phosphoribosyltransferase (P43490 whole entry): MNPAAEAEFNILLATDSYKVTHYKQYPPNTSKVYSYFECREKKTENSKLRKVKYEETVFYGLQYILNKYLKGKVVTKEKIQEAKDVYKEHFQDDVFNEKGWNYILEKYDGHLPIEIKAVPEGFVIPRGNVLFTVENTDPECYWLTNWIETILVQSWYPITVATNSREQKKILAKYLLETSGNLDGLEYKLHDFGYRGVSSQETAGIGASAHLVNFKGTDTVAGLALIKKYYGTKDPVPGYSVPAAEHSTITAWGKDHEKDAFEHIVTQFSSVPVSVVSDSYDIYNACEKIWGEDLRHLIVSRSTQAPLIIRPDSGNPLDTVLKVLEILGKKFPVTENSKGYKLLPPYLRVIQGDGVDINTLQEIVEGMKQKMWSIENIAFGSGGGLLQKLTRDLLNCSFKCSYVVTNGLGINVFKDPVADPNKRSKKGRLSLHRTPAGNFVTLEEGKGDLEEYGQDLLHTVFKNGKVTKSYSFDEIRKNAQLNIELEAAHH

Take `O=C(/C=C/c1cccc([N+](=O)[O-])c1)NCCCCC1CCN(C(=O)c2ccccc2)CC1`: in test [1], the “Cell survival (% of control)” value was found to be 103.1%.

In general, IC50 refers to the concentration that inhibits the measured activity by half. As to `O=C(/C=C/c1ccc[nH]1)NCCCCC1CCN(C(=O)c2ccccc2)CC1`, the IC50 was 3.2 µM in test [2]; 1.7 µM in test [3]; 0.3 µM in test [4]; 1.4 µM in test [5]; 20.3 µM in test [6]; 1.29 µM in test [7]. Also, the IC50 in test [8] stood at 4.86 µM. The “Cell survival (% of control)” value in test [1] is recorded as 4.5%.

As for `O=C(/C=C/c1ccccc1[N+](=O)[O-])NCCCCC1CCN(C(=O)c2ccccc2)CC1`, the “Cell survival (% of control)” value in test [1] was 102.7%.

For `Cc1c2ccncc2c(C)c2c1[nH]c1ccccc12` [ELLIPTECINE], the half-inhibitory concentration (IC50) in test [2] turned out to be 0.21 µM; in test [3], 1.64 µM; in test [4], 0.41 µM; in test [5] it was 0.38 µM; in test [8], 0.47 µM.

For `O=C(/C=C/c1cccn1CCC(CO)CO)NCCCCC1CCN(C(=O)c2ccccc2)CC1`, in test [1], the “Cell survival (% of control)” value was 105%.

As for `Nc1ccccc1/C=C/C(=O)NCCCCC1CCN(C(=O)c2ccccc2)CC1`, in test [1], the “Cell survival (% of control)” value stood at 106.3%.

Consider `O=C(/C=C/c1cn(CCC(CO)CO)cn1)NCCCCC1CCN(C(=O)c2ccccc2)CC1`, for which, in test [1], the “Cell survival (% of control)” value stood at 104.3%.

`Nc1cccc(/C=C/C(=O)NCCCCC2CCN(C(=O)c3ccccc3)CC2)c1`: the “Cell survival (% of control)” value in test [1] worked out at 103.9%.

For `O=C(/C=C/c1cccnc1)NCCCCC1CCN(C(=O)c2ccccc2)CC1` [DAPORINAD], the 50% inhibitory concentration (IC50) in test [2] is less than 0.16 µM; in test [3] it was less than 0.16 µM; in test [4] it was less than 0.16 µM; in test [5] it was more than 20 µM; in test [7], 0.68 µM; in test [8], less than 0.16 µM. The “Cell survival (% of control)” value in test [1] was found to be 5.6%.

In the case of `O=C(/C=C/c1c[nH]c2ccccc12)NCCCCC1CCN(C(=O)c2ccccc2)CC1`, in test [1], the “Cell survival (% of control)” value is listed as 103.3%.

Consider `Nc1ncc(/C=C/C(=O)NCCCCC2CCN(C(=O)c3ccccc3)CC2)cn1`, for which, in test [1], the “Cell survival (% of control)” value is 103.4%.

With `Cn1cccc1/C=C/C(=O)NCCCCC1CCN(C(=O)c2ccccc2)CC1`, the “Cell survival (% of control)” value in test [1] was determined as 103.6%.

On to `O=C(/C=C/c1c[nH]cn1)NCCCCC1CCN(C(=O)c2ccccc2)CC1`, for which the “Cell survival (% of control)” value in test [1] was found to be 102.9%.

In the case of `O=C(/C=C/c1cncnc1)NCCCCC1CCN(C(=O)c2ccccc2)CC1`, the “Cell survival (% of control)” value in test [1] stood at 86.8%.

As to `O=C(/C=C/c1cn[nH]c1)NCCCCC1CCN(C(=O)c2ccccc2)CC1`, the “Cell survival (% of control)” value in test [1] amounted to 101.7%.

In the case of `O=C(/C=C/c1cn(CCC(CO)CO)c2ccccc12)NCCCCC1CCN(C(=O)c2ccccc2)CC1`, the “Cell survival (% of control)” value in test [1] was found to be 104.9%.

As to `O=C(/C=C/c1cnn(CCC(CO)CO)c1)NCCCCC1CCN(C(=O)c2ccccc2)CC1`, the “Cell survival (% of control)” value in test [1] is given as 106.6%.
